Shown are actives, neighbours in structure and some others; about 2.4% of the full set was active somewhere.
EWS-Fli inh: EWS/Fli-driven NR0B1 reporter inhibitors, primary screen, A673 cells, NR0B1 luciferase, luminescence, MLPCN library | hit rate 0.67% among 350,000 | AID 651661, 2012 | viability-normalised | inhibition, % at 12.6 µM;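 active means mean inhibition of at least 50% after viability correction, with every replicate also passing that limit; inconclusive means mean reaches 50% but only one of two replicates passes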;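 further: firefly luciferase signal divided by Alamar Blue viability fluorescence both relative to DMSO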
Ecoli rRNA inh: reduced GFP signal of wild-type E. coli, primary screen, bacterial rRNA inhibitor project, GFP/RFP fluorescence, OD600, single point; hit rate 1.6% among 350,000; AID 720706, 2013; GFP signal change (wild-type ribosome), % (concentration not given with the values); E. coli WT GFP vs humanized-ribosome RFP mutants, 24 h; hits give low values; DMSO median 0, no signal -100;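 active means significant combined selectivity score with lowered wild-type GFP, culture density cut under 30%, mutant RFP and density less affected; inactive means any of these conditions unmet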
LGR2 inh: inhibitors of bursicon-induced LGR2 CRE-luciferase signal, primary screen, cell-based, HEK293, CRE-luciferase reporter, bursicon stimulation. inhibition, % at 9.99 µM. hit rate 0.35% among 380,000. AID 720647, 2013. Drosophila bursicon receptor LGR2 (rickets). bursicon-stimulated, 4 h;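 active means drop in luminescence signal, shown as inhibition above about 50% in the replicate tests, limit read from the data, passing the limit was not always enough; inconclusive means probably only some replicates passing the limit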;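 further: agonist challenge used bursicon conditioned medium at about half maximal strength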
E-sel inducer: E-selectin induction in HUVECs, primary screen, imaging, HUVEC, immunofluorescence imaging, single point; activation, % at 7.58 µM; normalized: neutral wells 0, TNF-alpha wells 100; AID 686992, 2013; hit rate 0.37% among 260,000;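 active means mean E-selectin-positive cell signal at least 10% of the positive control, reached in at least 60% of replicates, without over 20% cell loss; inconclusive means no rule given, readout overlaps actives, possibly toxicity-flagged; inactive means the rest, including those meeting only one limit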
Target sequence (P16581 whole entry, looked up): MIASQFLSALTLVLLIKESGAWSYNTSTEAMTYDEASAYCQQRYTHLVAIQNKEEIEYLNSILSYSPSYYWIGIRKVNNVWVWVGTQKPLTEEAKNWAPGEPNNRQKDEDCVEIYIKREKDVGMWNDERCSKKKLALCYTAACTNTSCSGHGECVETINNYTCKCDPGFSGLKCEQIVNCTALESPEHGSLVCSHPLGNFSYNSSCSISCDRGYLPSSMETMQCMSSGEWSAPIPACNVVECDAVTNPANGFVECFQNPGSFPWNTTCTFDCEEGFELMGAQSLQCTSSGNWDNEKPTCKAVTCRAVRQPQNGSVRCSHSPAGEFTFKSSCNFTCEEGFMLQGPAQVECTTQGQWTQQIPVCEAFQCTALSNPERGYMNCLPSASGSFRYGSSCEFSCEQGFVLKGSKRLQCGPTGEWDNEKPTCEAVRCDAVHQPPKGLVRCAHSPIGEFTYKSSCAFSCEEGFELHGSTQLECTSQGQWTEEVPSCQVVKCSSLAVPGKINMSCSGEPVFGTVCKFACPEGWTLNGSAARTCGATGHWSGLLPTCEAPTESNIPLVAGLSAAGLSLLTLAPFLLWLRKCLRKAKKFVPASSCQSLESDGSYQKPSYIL
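Read-out: % PE-positive cells | Test system: HUVEC | Doses: One compound dose added by pin transfer | Buffer or medium: EGM-2 over gelatin coat | Signal: Immunofluorescence imaging | Benchmarks: TNF-alpha, DMSO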
Of the large screens only hits and unclear results are named; the others gave an inactive call; ! = a repeat was not active.

CN(C)c1ccc(C=c2c3cc([N+](=O)[O-])ccc3n3c2cc(-c2ccccc2)[n+]3C)cc1	EWS-Fli inh 56, E-sel inducer 218
C[C@H]1CCCCO[C@H](CN(C)Cc2ccc3c(c2)OCO3)[C@@H](C)CN([C@@H](C)CO)C(=O)c2cc(NC(=O)Nc3ccc(C(F)(F)F)cc3)ccc2O1	EWS-Fli inh 74.7
Cc1cc(C)n2c(Nc3ccc4c(c3)OCCO4)c(-c3cc4ccccc4o3)nc2n1	LGR2 inh 92
C[C@H](CO)N1C[C@H](C)[C@@H](CN(C)S(=O)(=O)c2ccc(F)cc2)Oc2ccc(NS(C)(=O)=O)cc2C1=O	none (no result: LGR2 inh, E-sel inducer)
Cc1cc(C)cc(C(=O)Nc2ccc(N3CCCC3)cc2)c1	Ecoli rRNA inh -29.9
CN(C)CCCN(Cc1ccccc1)C(=S)Nc1ccc(F)c(Cl)c1	Ecoli rRNA inh -46
Cc1noc(C)c1NC(=O)NC[C@H]1CC[C@H]2[C@H](CN2Cc2cccc(-c3ccccn3)c2)O1	none (no result: Ecoli rRNA inh, LGR2 inh, E-sel inducer)
CCN(CC)c1ccc(/C=C/c2cccc[n+]2C)c(OC)c1	none (no result: E-sel inducer)
O=C(NC1=NCCS1)c1sc2cc(Cl)cc(Cl)c2c1Cl	none (no result: EWS-Fli inh, Ecoli rRNA inh, E-sel inducer)
CC(=O)Nc1ccc(C=NNc2nnc(NN=Cc3ccc(NC(C)=O)cc3)c3ccccc23)cc1	Ecoli rRNA inh -16, LGR2 inh inconclusive
C[C@H](CO)N1C[C@H](C)[C@@H](CN(C)Cc2ccc(C(=O)O)cc2)OCCCC[C@H](C)Oc2ccc(NC(=O)CCCN(C)C)cc2C1=O	none
CC(=O)c1cccc(NC(=S)NCCCCc2ccccc2)c1	Ecoli rRNA inh -34
Cc1ccc(S(=O)(=O)Nc2ccc3c(c2)CC(=O)N([C@@H](C)CO)C[C@@H](C)[C@H](CN(C)C(=O)NC2CCCCC2)O3)cc1	none
CC1(C(=O)NCCc2ccccc2)Cc2c(-c3ccc4c(c3)OCO4)ccnc2O1 (stereo unspecified)	EWS-Fli inh 58 (no result: Ecoli rRNA inh)
COc1ccc(S(=O)(=O)Nc2ccc3c(c2)C(=O)N([C@H](C)CO)C[C@@H](C)[C@@H](CN(C)C(=O)Nc2ccccc2)OCCCC[C@@H](C)O3)cc1	none
Cc1onc(-c2c(F)cccc2Cl)c1C(=O)N1CCSCC1	Ecoli rRNA inh -29
CC(=O)c1c(C)[nH]c(C(=O)OCC(=O)N2CCc3ccccc3C2)c1C	Ecoli rRNA inh -22 (no result: E-sel inducer)
O=C(N/N=C/C1CC=CCC1)c1cc(Br)ccc1O (stereo unspecified)	none
CCOc1ccccc1C(=O)NCC(=O)OCCCOC(=O)CNC(=O)c1ccccc1OCC	none
CC=Cc1ccc2n(c1=O)C[C@@H]1[C@@H](CO)[C@H](C(=O)N[C@@H](C)c3ccccc3)[C@H]2N1CC1CC1 (mixture of isomers)	none
COc1ccc2c3c(n(C)c2c1)[C@H](CO)N(CC1CC1)CC31CN(C(=O)c2ccccc2)C1	none
CC1(C(=O)NCc2ccccc2)Cc2c(-c3ccc(C(N)=O)cc3)ccnc2O1 (stereo unspecified)	EWS-Fli inh 54
C[C@@H]1CN([C@H](C)CO)C(=O)c2cc(NC(=O)Nc3ccc(C(F)(F)F)cc3)ccc2O[C@@H](C)CCCCO[C@@H]1CN(C)CC1CCCCC1	EWS-Fli inh 78
CN(C)c1cccc(C(=O)NCc2ccc3c(c2)OCO3)c1	E-sel inducer 29
Cc1cc2c(NC(=O)Nc3ccc(C(C)(C)C)cc3)cccc2nn1	Ecoli rRNA inh -33
N=c1c2c(ncn1CCCO)Oc1c(ccc3ccccc13)C2c1ccccc1 (stereo unspecified)	Ecoli rRNA inh -40
COc1ccc(F)cc1-c1cc(NC=O)c2ncc(-c3cc(OC)c(OC)c(OC)c3)n2c1	EWS-Fli inh 60
COc1ccc(C2=NN(C(=O)CN3CCCCC3)C(c3ccc(C)cc3)C2)cc1 (stereo unspecified)	none
c1ccc(CNc2ncnc3scc(-c4cccs4)c23)nc1	Ecoli rRNA inh -26.8
O=c1[nH]nc(-c2ccc(F)cc2)cc1Cc1cccs1	Ecoli rRNA inh -20.4 (no result: E-sel inducer)
C[C@@H]1CCCCO[C@@H](CN(C)CC2CCCCC2)[C@@H](C)CN([C@H](C)CO)C(=O)c2cc(NS(=O)(=O)c3ccc(Cl)cc3)ccc2O1	none (no result: LGR2 inh, E-sel inducer)
CN(C)CCCN(Cc1ccccc1)C(=S)Nc1cccc(C(F)(F)F)c1	none (no result: EWS-Fli inh, Ecoli rRNA inh, E-sel inducer)
O=C(O)C1CCCCC1C(=O)Nc1ccc(OCc2ccccc2)cc1 (stereo unspecified)	Ecoli rRNA inh -24 (no result: E-sel inducer)
Cc1cccc(CSCC(=O)N2CCN(S(=O)(=O)c3ccccc3C#N)CC2)c1	Ecoli rRNA inh -16
O=C(N/N=C/c1cccc([N+](=O)[O-])c1O)C(O)(c1ccccc1)c1ccccc1	Ecoli rRNA inh -18.4
c1cnc2c(c1)ccc1cccnc12	EWS-Fli inh 62!
COc1ccccc1CNc1ccc(Br)cn1	Ecoli rRNA inh -29
O=C(NC1CCC1)[C@@H]1N[C@@H]2c3ccc(-c4cccc(F)c4)c(=O)n3C[C@@H]2[C@H]1CO	none
NC(=S)N/N=C\c1ccccc1OCc1ccccc1	Ecoli rRNA inh -26 (no result: E-sel inducer)
COc1cc([N+](=O)[O-])cc(/C=N\NC(=O)C2COc3ccccc3O2)c1O (stereo unspecified)	Ecoli rRNA inh -20
CC(C)(C)CC(=O)O/N=C(\N)c1ccccn1	LGR2 inh 62 (no result: EWS-Fli inh, Ecoli rRNA inh, E-sel inducer)
O=C(c1ccccc1)N1CC(=O)N2[C@H](CO)[C@H](c3ccc(C#CCC4CCCC4)cc3)[C@@H]2C1	none (no result: EWS-Fli inh)
CO[C@@H]1CN(C)C(=O)c2ccc(NC(=O)C3CC3)cc2OC[C@@H](C)N(C)C[C@@H]1C	none
C[C@H](CO)N1C[C@H](C)[C@H](CN(C)Cc2ccc3c(c2)OCO3)OCCCC[C@H](C)Oc2ccc(NC(=O)Nc3ccc(C(F)(F)F)cc3)cc2C1=O	EWS-Fli inh 76.2
O=C(Nc1ccc(Cl)c(Cl)c1)Nc1ccccc1O	none (no result: E-sel inducer)
CC(C)NC(=O)Nc1ccc2c(c1)C(=O)N([C@@H](C)CO)C[C@@H](C)[C@@H](CN(C)C(=O)c1ccccc1)OCCCC[C@H](C)O2	none
CC=Cc1ccc2n(c1=O)C[C@@H]1[C@@H](CO)[C@H](C(=O)NCCC)[C@H]2N1Cc1nccs1 (mixture of isomers)	none
C[C@@H]1CN([C@@H](C)CO)C(=O)c2cc(NS(=O)(=O)c3ccc(F)cc3)ccc2O[C@@H]1CN(C)S(=O)(=O)c1cn(C)cn1	none
COC(=O)c1ccccc1NC1=C/C(=N\S(=O)(=O)c2cccs2)c2ccccc2C1=O	LGR2 inh 91
COc1ccc(NC(=O)C2CCCN(CCCc3ccccc3)C2)cc1OCC(C)C (stereo unspecified)	EWS-Fli inh 61.1
O=C(CN1CCC(n2nnc3cc(F)ccc32)CC1)NCCc1ccccc1	none (no result: EWS-Fli inh, Ecoli rRNA inh, E-sel inducer)
Cc1ccc(NC(=S)Nc2ccc3cn[nH]c3c2)c(C)c1	Ecoli rRNA inh -26
O=[N+]([O-])c1cccc(C=NNc2ccc3ccccc3n2)c1O	LGR2 inh 81.3
Cc1ccc(-c2cc(NC=O)c3ncc(-c4cnn(C)c4)n3c2)cc1	EWS-Fli inh 56 (no result: E-sel inducer)
CO[C@H]1CN(C)C(=O)c2ccc(NS(C)(=O)=O)cc2OC[C@H](C)N(C(=O)C2CC2)C[C@H]1C	none
CC(=O)Nc1ccc(NC2=C(Cl)C(=O)c3ccccc3C2=O)cc1	LGR2 inh 56 (no result: E-sel inducer)
COc1ccccc1Cc1c(-c2ccc(F)cc2)nc2c(C)cc(Br)cn12	Ecoli rRNA inh -32
